Data from ChEMBL document CHEMBL1123268 (J Med Chem, 1986).

Legend:
P388 [1] = assay: Antineoplastic activity against P388 leukemia in CD2F1 male mice and the percent increase in life span was measured on day 30.; type: functional, Mus musculus
Method in brief: (§1)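 P388 leukemia: CD2F1 male mice (18-20 g, six per group) received 10^6 cells ip on day 0. Drug injected ip daily on days 1-9. Survival followed 30 days, with some groups to 60 days. Activity read as treated/control mean survival time (T/C), with %ILS calculated as [(T - C)/C] × 100. NCI protocol.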

P388 [2] = assay: Antineoplastic activities against P388 leukemia in CD2F1 male mice.; type: functional, Mus musculus; design: unit not given here; method in brief: as §1
[3] = Therapeutic ratio as optimum dose/dose ILS40; settings: read-out: Therapeutic ratio
Method in brief: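 Therapeutic ratio derived from the P388/L1210 survival data (CD2F1 male mice, ip daily dosing days 1-9). Optimum dose is the daily dose giving maximum increase in life span. ILS40 dose is the daily dose giving a 40% increase in life span over controls.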

L1210 [4] = assay: (§2) Compound was tested for anticancer activities against L1210 leukemia in CD2F1 male mice at dose of 6.5 mg/kg per day; type: functional, Mus musculus
L1210 [5] = assay: Compound was tested for anticancer activities against L1210 leukemia in CD2F1 male mice at dose of 6.5 mg/kg per day; 0/6; type: functional, Mus musculus
P388 [6] = assay: Number of cures from P388 leukemia in CD2F1 male mice as tumor-free survivors after day 60.; type: functional, Mus musculus; settings: for Cures (survivors/total): Mus musculus
Method in brief: (§3)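 Cures in P388-bearing CD2F1 male mice: 10^6 tumor cells ip on day 0, then ip treatment daily on days 1-9 in groups of six. Animals were observed up to 60 days, and tumor-free survivors were counted as cures.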

P388 [7] = assay: Antineoplastic activity against P388 leukemia in CD2F1 male mice and the average percentage weight change on day 5 was measured.; type: functional, Mus musculus
Method in brief: (§4)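 Toxicity readout in the P388 model: CD2F1 male mice given 10^6 cells ip on day 0, then daily ip dosing for 9 days from day 1. Average percentage body-weight change on day 5 was taken as the measure of drug toxicity.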

L1210 [8] = assay: as §2; type: functional; settings: Mus musculus
P388 [9] = assay: Compound was tested for its antineoplastic activities against P388 leukemia in CD2F1 male mice.; type: functional, Mus musculus; method in brief: as §1
L1210 [10] = settings: Mus musculus
L1210 [11] = settings: Mus musculus, at 100 mg/kg/day
L1210 [12] = settings: Mus musculus, at 100 mg/kg/day; remark: listed apart in the source
L1210 [13] = settings: Mus musculus; remark: listed apart in the source
L1210 [14] = settings: Mus musculus; remark: listed apart in the source
P388 [15] = assay: Compound was tested for its antineoplastic activity against P388 leukemia in CD2F1 male mice and the average percentage weight change on day 5 was measured.; type: functional; method in brief: as §4
L1210 [16] = assay: Compound was tested for anticancer activities against L1210 leukemia in CD2F1 male mice at dose of 25 mg/kg per day; 0/6; type: functional, Mus musculus
L1210 [17] = assay: Compound was tested for anticancer activities against L1210 leukemia in CD2F1 male mice at dose of 50 mg/kg per day; 0/6; type: functional, Mus musculus
P388 [18] = assay: Compound was tested for its antineoplastic activity against P388 leukemia in CD2F1 male mice.; type: functional, Mus musculus; method in brief: as §1
L1210 [19] = type: functional, Mus musculus
L1210 [20] = type: functional, Mus musculus; remark: listed apart in the source
L1210 [21] = assay: Compound was tested for anticancer activity against L1210 leukemia in CD2F1 male mice at dose of 50 mg/kg per day; type: functional, Mus musculus
L1210 [22] = type: functional, Mus musculus; settings: at 100 mg/kg/day
L1210 [23] = assay: Compound was tested for anticancer activities against L1210 leukemia in CD2F1 male mice at dose of 25 mg/kg per day; type: functional; settings: Mus musculus
P388 [24] = assay: Compound was tested for number of cures from P388 leukemia in CD2F1 male mice as tumor-free survivors after day 60; 6/6; type: functional, Mus musculus; method in brief: as §3
L1210 [25] = assay: Compound was tested for anticancer activity against L1210 leukemia in CD2F1 male mice at dose of 50 mg/kg per day; 12.6/7; type: functional, Mus musculus
L1210 [26] = assay: Anticancer activities against L1210 leukemia in CD2F1 male mice at dose of 50 mg/kg per day; type: functional; settings: Mus musculus
L1210 [27] = assay: Compound was tested for anticancer activity against L1210 leukemia in CD2F1 male mice at dose of 25 mg/kg per day; 8.6/7; type: functional, Mus musculus
L1210 [28] = assay: animal or person; type: functional; settings: Mus musculus
P388 [29] = assay: Compound was tested for its antineoplastic activity against P388 leukemia in CD2F1 male mice and the percent increase in life span was measured on day 30.; type: functional, Mus musculus; method in brief: as §1
L1210 [30] = assay: Compound was tested for anticancer activity against L1210 leukemia in CD2F1 male mice at dose of 25 mg/kg per day; type: functional, Mus musculus
L1210 [31] = assay: Compound was tested for anticancer activities against L1210 leukemia in CD2F1 male mice at dose of 50 mg/kg per day; type: functional, Mus musculus
L1210 [32] = assay: Compound was tested for anticancer activities against L1210 leukemia in CD2F1 male mice at dose of 50 mg/kg per day; 12.0/7; type: functional, Mus musculus
P388 [33] = assay: Compound was tested for number of cures from P388 leukemia in CD2F1 male mice as tumor-free survivors after day 60; 3/6; type: functional, Mus musculus; method in brief: as §3

## CC1(C)CC(NP(=S)(N2CC2)N2CC2)CC(C)(C)N1[O]
P388 [1]
  ILS: 96%
P388 [2]
  Optimal dose: 25
[3]
  selectivity ratio: 2.73

## S=P(N1CC1)(N1CC1)N1CC1 [THIOTEPA]
L1210 [4]
  T/C: 155%
P388 [1]
  ILS: 141%
L1210 [5]
  Survivors at day 30: 0
P388 [2]
  Optimal dose: 6
P388 [6]
  Cures: 0 survivors/total
P388 [7]
  Weight change on day 5: -2.1%
[3]
  selectivity ratio: 2.75
L1210 [8]
  ILS at 6.5 mg/kg/day: 55%
P388 [9]
  ILS40: 2.18 mg/kg/day

## O=c1[nH]cc(F)c(=O)[nH]1 [FLUOROURACIL]
P388 [1]
  ILS: 79%
P388 [2]
  Optimal dose: 200
P388 [6]
  Cures: 0 survivors/total
P388 [7]
  Weight change on day 5: -4%

## CC1(C)CC(NC(=O)NP(=O)(N2CC2(C)C)N2CC2(C)C)C(C)(C)N1[O] (stereo not given)
L1210 [10]
  Survivors at day 30: 0
P388 [1]; Mus musculus
  ILS: 56%
P388 [2]; Mus musculus
  Optimal dose: 90
L1210 [11]
  ILS: 48%
P388 [6]
  Cures (survivors/total): 0
P388 [7]; Mus musculus
  Weight change on day 5: 6.2%
L1210 [12]
  T/C: 148%
L1210 [13]
  T/C survival days: 10.4

## O=P(N1CC1)(N1CC1)N1CC1 [TEPA]
P388 [1]
  ILS: 135%
P388 [2]
  Optimal dose: 6
P388 [6]
  Cures: 0 survivors/total
P388 [7]
  Weight change on day 5: -4%
[3]
  selectivity ratio: 2.2
P388 [9]
  ILS40: 2.75 mg/kg/day

## CC1(C)CC(NC(=O)NP(=O)(N2CC2(C)C)N2CC2(C)C)CC(C)(C)N1[O] (stereo not given)
L1210 [10]
  Survivors at day 30: 0
P388 [1]; Mus musculus
  ILS: 62%
P388 [2]; Mus musculus
  Optimal dose: 90
L1210 [11]
  ILS: 64%
P388 [6]
  Cures (survivors/total): 0
L1210 [14]
  T/C survival days: 11.5
P388 [15]; Mus musculus
  Weight change on day 5: 7.3%
L1210 [12]
  T/C: 164%

## CC1(C)CC(NC(=O)NP(=O)(N2CC2)N2CC2)CC(C)(C)N1[O]
L1210 [16]
  Survivors at day 30: 0
P388 [1]
  ILS: 170%
L1210 [17]
  Survivors at day 30: 0
P388 [18]
  ILS40: 3.4 mg/kg/day
  Optimal dose: 90
L1210 [19]
  Survivors at day 30: 0
L1210 [20]
  T/C survival days: 14
L1210 [21]
  T/C: 181%
L1210 [22]
  T/C: 215%
[3]
  selectivity ratio: 26.5
L1210 [23]
  ILS at 25 mg/kg/day: 23%
P388 [24]
  Cures: 6 survivors/total
P388 [15]
  Weight change on day 5: -2.4%
L1210 [25]
  T/C survival days: 12.6
L1210 [26]
  ILS at 50 mg/kg/day: 81%
L1210 [27]
  T/C survival days: 8.6
L1210 [28]
  ILS at 100 mg/kg/day: 115%
P388 [29]
  ILS max: 439%
L1210 [30]
  T/C: 123%

## CC1(C)CC(NC(=O)NP(=O)(N2CC2)N2CC2)C(C)(C)N1[O] (stereo not given)
P388 [1]
  ILS: 178%
L1210 [17]
  Survivors at day 30: 0
P388 [2]
  Optimal dose: 90
L1210 [31]
  T/C: 172%
[3]
  selectivity ratio: 22.5
P388 [9]
  ILS40: 4 mg/kg/day
L1210 [26]
  ILS at 50 mg/kg/day: 72%
P388 [29]
  ILS max: 387%
L1210 [32]
  T/C survival days: 12
P388 [33]
  Cures: 3 survivors/total

## CC1(C)CC(OP(=S)(N2CC2)N2CC2)CC(C)(C)N1[O]
P388 [1]
  ILS: 103%
P388 [2]
  Optimal dose: 12
[3]
  selectivity ratio: 5.15
